The campaign covered roughly 360,000 compounds. About 5,400 (1.5%) were called active. For the sample, actives were picked, then their nearest neighbours and some compounds at random. A number with no mark means an inactive call.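 How the source made its calls: active means inhibition above a per-plate cutoff, the mean inhibition of test compounds on that plate plus 3 SD (cut at about 49% in these data); inactive means the rest.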

Sequence of Trace amine-associated receptor 1 (Homo sapiens) (Q96RJ0 whole entry, looked up): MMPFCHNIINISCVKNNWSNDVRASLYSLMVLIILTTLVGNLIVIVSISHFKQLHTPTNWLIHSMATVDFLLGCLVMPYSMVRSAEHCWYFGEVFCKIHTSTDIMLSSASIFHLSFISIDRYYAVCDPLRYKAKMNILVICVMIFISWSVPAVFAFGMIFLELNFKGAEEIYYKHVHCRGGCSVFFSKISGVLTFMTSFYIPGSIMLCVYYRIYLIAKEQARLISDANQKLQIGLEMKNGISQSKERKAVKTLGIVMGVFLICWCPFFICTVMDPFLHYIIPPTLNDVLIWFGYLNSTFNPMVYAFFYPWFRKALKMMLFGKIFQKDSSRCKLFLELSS

In the test the target is Trace amine-associated receptor 1 (Homo sapiens) (UniProt Q96RJ0). Put plainly: human TAAR1 antagonists, primary screen, Fluo-8 calcium fluorescence, CHO RD-HGA16 cells (AID 624466).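 Further: 0% = DMSO plus EC80 beta-PEA response and 100% = DMSO alone without agonist.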 Conditions: CHO RD-HGA16 TAAR1, Fluo-8 calcium fluorescence, antagonist; at 3 µM; active compounds read high. The method, boiled down:
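Material: CHO RD-HGA16 cells bearing hTAAR1; compound dosing: one-point dosing, 3 µM nominal final; schedule: dye loading 75 min at 37 °C, then 30 min room temperature; measured by: calcium fluorescence with Fluo-8; control set: vehicle and agonist controls; replication: n of 1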
As to `O=C(Nc1c(Cl)c(C2CC2)nn1-c1ccccc1)C(Cl)(Cl)Cl`, the inhibition was -12.3%. In the case of `O=C1[C@@H](c2ccccc2)[C@@H](c2ccccc2)N1c1ccccc1`, the inhibition was -22.7%. The figure for `CCOc1ccc(Cn2nnc(C(=O)Nc3ccc(OC)cc3OC)c2N)cc1` is -4.89%. The figure for `COc1ccc(NC(=O)C2=C(C)NC(=O)NC2c2ccccc2[N+](=O)[O-])cc1` (stereo not drawn) is 1.55%.

In the case of `CC(C)(C)OC(=O)NCCCCCNC(=O)c1[nH]cnc1C(=O)Nc1nccs1`, the inhibition is 38.9%. For the compound `COc1ccc(NC(=O)N(C)C[C@@H]2OCCCC[C@@H](C)Oc3ccc(NC(=O)NC4CCCCC4)cc3C(=O)N([C@H](C)CO)C[C@@H]2C)cc1`, the inhibition is 2.84%.

As to `C(#CCN1CCOCC1)CCCN1CCOCC1`, the inhibition was -21.3%. With `CC(C)(C)NC(=O)c1cccc(NC(=O)Cc2ccc(Br)cc2)c1`, the inhibition is -5.95%.

`CCOc1ccc(NC(=O)N2CCN(CC)CC2)cc1`: the inhibition was 13.8%. To `CCn1c(COc2c(C)cccc2C)nnc1SCc1nc2ccccc2c(=O)[nH]1` belongs 2.03%. Regarding `COc1ccc(-c2cc3nc(C)c(CCC(=O)NC(C)CCc4ccco4)c(C)n3n2)c(OC)c1` (stereo not drawn), the inhibition was 8.4%. For `COC(=O)C[C@@H]1C=C[C@@H](NC(=O)c2cccnc2)[C@@H](CO)O1`, the inhibition was -15.9%. In the case of `CN(C)S(=O)(=O)N1CCC(Oc2cccc(C(=O)NCCCC3CCCC3)c2)CC1`, the inhibition is 61.1% (active). As for `COc1ccc(CCNC(=O)c2ccc(CS(=O)(=O)c3ccc(Br)cc3)o2)cc1OC`, the inhibition was 77.3% (active).

Regarding `CCOc1ccc(NC(=O)N(CC(C)C)CC(C)C)cc1`, the inhibition is -6.6%. The figure for `Oc1ccccc1C=NC1CCCCC1N=Cc1ccccc1O` (stereo not drawn) is 0.73%; for `NC(=O)c1ncn([C@@H]2O[C@H](C(=O)O)[C@@H](O)[C@H]2O)n1` it is -11.9%; for `C=CCC[C@H](Cc1ccc(F)cc1)C(=O)OC[C@@H](NC(=O)[C@@H](CC=C)CC(=O)N[C@H](CO)Cc1ccccc1)C(C)(C)C` it is 37.2%. Consider `C=CCC[C@@H](Cc1ccc(F)cc1)C(=O)O[C@H](CNC(=O)[C@H](CC=C)CC(=O)N(CCO)Cc1ccccc1)c1ccccc1`, for which the inhibition was 75.5% (active).

As to `COC(=O)[C@]1(Cc2ccccc2)NC=C(C(=O)c2ccccc2)[C@@H]1c1cccc(OC)c1`, the inhibition is -1.81%. The figure for `Cc1ccc(/C=N/NC(=O)C2=NNC(c3ccccc3)(c3ccccc3)C2)c(O)c1` is 0.27%; for `CCOc1ccc(Cn2nnc(C(=O)NCc3ccccc3)c2N)cc1` it is 55.6% (active); for `CSc1ncccc1C(=O)N1CCCC(Nc2ccc(F)c(F)c2)C1` (stereo not drawn) it is 4.84%. Take `CCN(CC(=O)NC1CCS(=O)(=O)C1)S(=O)(=O)c1ccccc1` (stereo not drawn): the inhibition was -18%. For `O=C(CN1CCCSc2ccccc21)N1CCN(S(=O)(=O)c2cccc(F)c2)CC1`, the inhibition is 49.7% (active). The figure for `CC(=O)Nc1ccc(N2CCOCC2)c(C(=O)Nc2cccc(C)c2)c1` is -5.97%. As to `COc1ccc(C(=O)C(C)OC(=O)c2cccc(S(=O)(=O)Nc3c(C)n(C)n(-c4ccccc4)c3=O)c2)cc1` (stereo not drawn), the inhibition was -15.1%. On to `CCOC(=O)[C@]12CCCC=C1N(Cc1cccc3ccccc13)C(=O)[C@H](CC(=O)NCC13CC4CC(CC(C4)C1)C3)C2`, for which the inhibition is -11.8%. In the case of `COc1ccc(C(=O)NC(C)CCc2ccccc2)c(OC)c1` (stereo not drawn), the inhibition was -22.5%. To `CCOC(=O)N1CCN(C(=O)C[C@H]2C[C@@]3(C(=O)OC)C(=C[C@H](C4CCCC4)O[C@@H]3C)N(Cc3ccccc3)C2=O)CC1` belongs -6.31%; to `COc1ccccc1OCCNC(=O)C(CCSC)NC(=O)COc1ccccc1` (stereo not drawn), -26.3%; to `COc1cc2ccccc2cc1C(=O)Nc1ccc(NC(=O)c2cccs2)cc1`, 58.9% (active).

On to `COc1cc(OC)cc(-c2c(C#Cc3ccsc3)c3cc(-c4ccc(OC)cc4F)ccc3n2C)c1`, for which the inhibition was 10.3%. The figure for `Cc1[nH]nc2c1C(c1ccc(Br)cc1)NC2=O` (stereo not drawn) is -19.4%. The figure for `O=C(CN1CCN(c2ccc(O)cc2)CC1)NC1CCCc2ccccc21` (stereo not drawn) is -0.58%. The figure for `Oc1ccccc1N1CCN(c2ncnc3sc(-c4ccccc4)cc23)CC1` is 58.6% (active); for `CSc1ncc(C(=O)Nc2ccc(C)cc2C)c(C)n1` it is -0.22%; for `Cn1c(C(=O)N2CCC(C(N)=O)CC2)cc2c(=O)n(C)c3ccccc3c21` it is -11.2%. For the compound `CCCNC(=O)C1(C)CCCN(Cc2c(C)nn(-c3ccccc3)c2C)C1` (stereo not drawn), the inhibition was 5.37%. Regarding `COc1cccc(-c2cnc3c(NC(C)=O)cc(-c4cc(F)ccc4OC)cn23)c1`, the inhibition was 56.7% (active). Regarding `Cc1cccc(-c2nc3ccc(C(=O)NCCN4CCN(C)CC4)cc3nc2-c2cccc(C)c2)c1`, the inhibition is -13.7%.

Take `CC(=O)c1ccc(S(=O)(=O)NCC2CCN(C(=O)C(=O)c3cccs3)CC2)cc1`: the inhibition is -6.62%. The figure for `CCN(CC)c1ccc(NC(=O)c2ccc(Cl)nc2)cc1` is 6.5%. With `Cc1ccc(CC2CC(=O)N(c3cc(C)ccc3C)C2=O)cc1` (stereo not drawn), the inhibition was -18.2%. With `Cc1cc(OCCCN2CCN(Cc3ccccc3)CC2)ccc1[N+](=O)[O-]`, the inhibition is -20.9%. Take `O=C(C[C@H]1CC[C@H]2[C@@H](COC[C@H](O)CN2C(=O)c2ccccn2)O1)N1CCN(c2ccccc2)CC1`: the inhibition is -9.63%. For `NC(=O)C1=C[C@H](c2csc3ccccc23)C[C@H](OCc2ccc(CO)cc2)O1`, the inhibition is 49.7% (active). The figure for `Cc1cccc(C)c1NC(=O)C(c1ccc(C(F)(F)F)cc1)n1c(=O)c(-c2ccco2)nc2ccccc21` (stereo not drawn) is -9.78%.

For `Cc1cccc(NC(=O)C2CCN(S(=O)(=O)c3cccc4cccnc34)CC2)c1`, the inhibition was 32.8%. To `COc1ccc(-c2[nH]ncc2CN(C)Cc2cccnc2)c(F)c1` belongs -6.76%. Take `Cc1ccc(S(=O)(=O)CC(=O)NC(C)c2ccccc2)cc1` (stereo not drawn): the inhibition is -14.5%. To `COC(=O)[C@]12C[C@H](CC(=O)NCc3cccc(C(F)(F)F)c3)C(=O)N(Cc3ccc4c(c3)OCO4)C1=C[C@H](COCc1ccccc1)O[C@@H]2C` belongs -19.1%; to `COc1ccc(NC(=O)C2CCCN(S(=O)(=O)c3cccc4cccnc34)C2)cc1OC` (stereo not drawn), 66.5% (active); to `CN(C)CCCn1c(SCCN2C(=O)c3ccccc3C2=O)nc2ccccc2c1=O`, -1.92%. The figure for `COc1ccc(C(=O)CCC(=O)Nc2cccnc2)c(OC)c1` is -6.73%; for `O=C1CCC/C=C/C[C@@H](CC(=O)N(CCO)Cc2ccccc2)C(=O)NC[C@H](c2ccccc2)O1` it is -5.27%. The figure for `O=C1Nc2c(Br)cc(Br)cc2C1(O)N1CCOCC1` (stereo not drawn) is 1.94%. With `CCCCNC(=O)OC1CC2CC1[C@H]1CCCCN1C2=O` (stereo partly drawn), the inhibition is -1.17%.

For `CC1=NNC(=O)C1CCC(=O)N/N=C\c1ccc(Cl)c(Cl)c1` (stereo not drawn), the inhibition was -10.3%. As for `Cc1ccc(C)c(NS(=O)(=O)c2c(C)[nH]c(C)c2C(=O)N2CCCCC2)c1`, the inhibition was -30.8%. The figure for `Nc1[nH]c(C(=O)c2ccc(Br)cc2)c(-c2ccc3c(c2)OCO3)c1C(=O)NCCc1c[nH]c2ccccc12` is -6.65%; for `C=CCn1c(SCc2cccc(F)c2)nc2cc(C(=O)N3CCC(C(N)=O)CC3)ccc2c1=O` it is 62.7% (active); for `N#C/C(=C\c1ccc(N2CCOCC2)o1)C(=O)N1CCOCC1` it is -12.1%. In the case of `CCOC(=O)c1cc2cc(OC)ccc2n1C1CCN(C)CC1`, the inhibition was -4.73%. The figure for `O=C(O)c1ccc(NC(=O)c2cn(-c3ccccc3)nc2-c2ccc(Cl)cc2)cc1` is 73.7% (active); for `Cc1ccc(-c2cc(C(=O)NN)n[nH]2)o1` it is 2.39%; for `Cc1ccc2nc(SCC(=O)Nc3cccc4ccccc34)nc(=O)n2c1` it is -20.9%. In the case of `COCCNC(=S)N(C)[C@H]1C[C@H]2c3[nH]c4ccccc4c3CCN2C[C@H]1[C@H](C)O`, the inhibition was -4.21%.

Regarding `COc1cccc(CNC(=O)[C@H]2CCCN2C(=O)[C@H]2CCCN2C(=O)c2ccc(F)cc2)c1`, the inhibition is -14.1%. For the compound `Oc1ccccc1N1CCN(C(=S)NCc2ccccc2)CC1`, the inhibition is 3.27%. To `NS(=O)(=O)c1cccc(NC(=O)COC(=O)c2cc([N+](=O)[O-])ccc2N2CCCC2)c1` belongs 7.66%; to `COc1ccc(NC(=O)CNc2cc(S(=O)(=O)N3CCOCC3)ccc2N2CCOCC2)c(OC)c1`, 14.2%. Take `CC(C)(CCl)C(=O)Nc1ccc(Sc2ccc(F)cc2)cc1`: the inhibition was 57.9% (active). Regarding `O=C(NCCc1ccccc1)C1CC1`, the inhibition was 1.61%. To `CCCCCCCCN1C(=O)[C@H](CC(=O)NCc2cccc3ccccc23)C[C@@]2(C(=O)OC)CCCCC=C12` belongs 2.1%; to `Cc1ccc(Cn2cc(CN3CC(N4CCN(C)CC4)CS3(=O)=O)nn2)cc1` (stereo not drawn), -10.1%; to `N/C(=N\c1nc2ccccc2o1)NC(=O)C(Cc1ccccc1)N1C(=O)c2ccccc2C1=O` (stereo not drawn), 49% (active). As to `O=C(CN1CCCSc2ccccc21)N1CCN(S(=O)(=O)c2ccccc2)CC1`, the inhibition is 18.8%. The figure for `COc1cccc(NC(=O)CN(C)C(=O)c2cc(Cl)nc3ccccc23)c1` is 18.8%; for `Clc1cccc2c1C1CC2CCN1Cc1ccccc1` (stereo not drawn) it is -3.53%; for `CCOc1cc(C(=O)N2CCc3cc(OC)c(OC)cc3C2)ccc1OC(F)F` it is -21.9%.

Turning to `COc1cccc(Cn2cc(/C=N/NC(=O)c3cc(O)cc(O)c3)c3ccccc32)c1`, the inhibition is -11.8%.

For `C=CCn1c(=O)c(C(=O)NCc2ccc3c(c2)OCO3)c(O)c2ccccc21`, the inhibition is -8.39%. Regarding `CC1(C)OC(=O)C2=C(CC(CCc3ccccc3)OC2c2ccc(Cl)cc2)O1` (stereo not drawn), the inhibition was 18.9%. To `COC(=O)c1ccc2nc(-c3cccc(Br)c3)c(Cc3ccc(OC)cc3C)n2c1` belongs -4.86%; to `COc1ccc(CNC(=O)C2(CC3CC(c4ccccc4)=NO3)CCN(C(=O)c3cccc(O)c3)CC2)cc1` (stereo not drawn), 33.5%; to `Oc1ccc(/C=N/Nc2nc(-c3ccccc3F)nc3ccccc23)c(O)c1`, 82.1% (active).

With `O=C(Nc1cccc(NC(=O)c2ccc(Br)cc2)c1)c1ccccc1`, the inhibition was 66% (active).

The inhibition is the drop in the measured response relative to a control, in per cent.

The values are drawn from PubChem BioAssay AID624466 (The Scripps Research Institute Molecular Screening Center, 2012).
